How the values were obtained:
[1] = target: T1, 5-hydroxytryptamine receptor 1B (Homo sapiens, UniProt P28222); assay: Displacement of [3H]GR125743 from 5HT1B receptor transfected in CHO cells; format: cell-based
How it was run: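 Competition binding used a stably transfected CHO cell line expressing 5HT1B receptor. [3H]-GR125743 was the radioligand, and Ki values were derived from displacement.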

[2] = target: T1, 5-hydroxytryptamine receptor 1B; assay: Antagonist activity at 5HT1B receptor expressed in CHO cells assessed as effect on 5-HT-induced stimulation of [35S]GTP-gamma-S binding at 10 uM; format: functional, cell-based

T1 sequence (P28222 whole entry): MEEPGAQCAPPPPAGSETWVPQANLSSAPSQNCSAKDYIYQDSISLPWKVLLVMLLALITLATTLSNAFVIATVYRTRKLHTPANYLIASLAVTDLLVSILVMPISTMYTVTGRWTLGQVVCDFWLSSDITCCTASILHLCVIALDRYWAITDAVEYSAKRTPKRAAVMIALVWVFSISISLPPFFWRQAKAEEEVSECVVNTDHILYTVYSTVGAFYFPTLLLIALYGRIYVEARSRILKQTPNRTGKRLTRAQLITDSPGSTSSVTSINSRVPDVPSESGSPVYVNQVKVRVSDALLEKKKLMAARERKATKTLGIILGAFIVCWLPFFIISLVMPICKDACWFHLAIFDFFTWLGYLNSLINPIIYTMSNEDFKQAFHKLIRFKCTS

Row | SMILES | Ki [1] [nM] | Intrinsic activity [2] [%]
1 | COc1cc(N2CCCN(C)CC2)c2[nH]c(C(=O)Nc3ccc(N4CCOCC4)cc3)cc(=O)c2c1 | 0.9 | -34
2 | COc1cc(N2CC[C@H](N(C)C)C2)c2[nH]c(C(=O)Nc3ccc(N4CCOCC4)cc3)cc(=O)c2c1 | > 1000 | –
3 | COc1cc(N(C)CCN(C)C)c2[nH]c(C(=O)Nc3ccc(N4CCOCC4)cc3)cc(=O)c2c1 | 392 | –
4 | CN1CCN(c2cc(F)cc3c(=O)cc(C(=O)Nc4ccc(N5CCOCC5)cc4)[nH]c23)CC1 | 9.3 | -34
5 | COc1cc(N(C)CCCN(C)C)c2[nH]c(C(=O)Nc3ccc(N4CCOCC4)cc3)cc(=O)c2c1 | 292 | –
6 | COc1cc(N2CC[C@@H](N(C)C)C2)c2[nH]c(C(=O)Nc3ccc(N4CCOCC4)cc3)cc(=O)c2c1 | 35 | –
7 | CCN1CCC(N(CC)c2cc(OC)cc3c(=O)cc(C(=O)Nc4ccc(N5CCOCC5)cc4)[nH]c23)C1 (stereo not given) | 170 | –

Further lines, results first:

Row | Ki [1] [nM] | Intrinsic activity [2] [%] | SMILES
8 | 30 | – | COc1cc(C(=O)Nc2ccc(N3CCOCC3)cc2)nc2c(N3CCN(C)CC3)cc(F)cc12
9 | > 1000 | – | COc1cc(N(C)C2CCN(C)C2)c2[nH]c(C(=O)Nc3ccc(N4CCOCC4)cc3)cc(=O)c2c1 (stereo not given)
10 | 1300 | – | CNc1cc(C(=O)Nc2ccc(N3CCOCC3)cc2)nc2c(N3CCN(C)CC3)cc(OC)cc12
11 | 51 | – | COc1cc(N2CCN(C)CC2)c2nc(C(=O)Nc3ccc(N4CCOCC4)cc3)cc(N(C)C)c2c1
12 | 3.5 | -34 | COc1cc(N2CCN(C)CC2)c2[nH]c(C(=O)Nc3ccc(N4CCOCC4)cc3)cc(=O)c2c1
